Assay results as given in ChEMBL document CHEMBL4346667 (Eur J Med Chem, 2019).
Active and inactive are the calls of the source. The rule behind the calls is not given here.

Experiments:
MCF7 [1] = assay: Antitumor activity against human MCF7 cells xenografted in BALB/c nude mouse assessed as inhibition of tumor growth at 40 mg/kg administered for a week; type: functional
In short: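 Male BALB/c nude mice, 4 weeks old, 15-20 g. Log-phase MCF-7 cells in DMEM, 0.1 mL of 1×10^6 cells/mL, injected subcutaneously into the hind leg. Calipers twice weekly; at about 90 mm3, groups of 5. Vehicle was isotonic saline plus 0.005% DMSO. Injected at 40 mg/kg for a week; tumour volume recorded daily.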

MCF7 [2] = assay: Cell cycle arrest in human MCF7 cells assessed as accumulation of cells at G2/M phase at 250 to 500 nM after 24 hrs by propidium iodide double staining based flow cytometric analysis; type: functional
In short: (§1)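 Log-phase cells seeded in 6-well plates and, once adhered, treated at 10-1000 nM; incubated in cycles of 6 h on/6 h off up to 48 h. Washed in cold PBS, fixed in 70% ethanol at -20 °C for at least 2 days. Stained with PI (50 µg/mL) 30 min on ice in the dark. 10,000 events on FL2-A vs FL2-W; G1/S/G2/M from DNA modelling. At least three repeats.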

Tubulin (Homo sapiens) [3] = target: T1, Tubulin (Homo sapiens) (UniProt P68371+Q9H4B7+P0DPH7+P68366+Q13509+Q71U36+P04350+Q3ZCM7+P07437+P68363+Q9BQE3+Q6PEY2+Q13885+Q9BVA1+Q9BUF5); assay: Inhibition of tubulin polymerization in human HeLa cells assessed as contracted and rounded cells with disordered abnormal spindles and chromosomal misalignment at 500 nM after 24 hrs by immunofluorescence based confocal microscopy; type: cell-based
In short: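 HeLa cells on glass coverslips were treated for 24 h at 25, 250 or 500 nM. They were fixed in 4% paraformaldehyde for 1 h and permeabilised with 0.2% Triton X-100 for 20 min. Cells were imaged by fluorescence and confocal microscopy.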

MCF7 [4] = assay: Antiproliferative activity against human MCF7 cells assessed as reduction in cell viability after 48 hrs by MTT assay; type: functional, cell-based; settings: MCF7, 48 h
In short: (§2)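 Cells grown at 37 °C, 5% CO2; HeLa, HepG2, H8, HL7702 in RPMI 1640 + 10% fetal calf serum, others in high-glucose DMEM + 10% fetal calf serum. Log-phase cells seeded at 4000-12000/well by doubling time. Attached cells were given 10-fold dilutions, 100 µM to 10 nM (DMSO 0.1% v/v), for 48 h. MTT (2 mg/mL) 4 h, formazan in DMSO, A492. IC50 from triplicate means.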

MCF7 [5] = assay: Induction of apoptosis in human MCF7 cells at 500 nM after 48 hrs by Annexin V-FITC/propidium iodide staining-based flow cytometric analysis relative to control (reference value: 11.6%); type: functional
In short: (§3)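 MCF7 cells were seeded in 6-well plates and exposed after adhering to graded concentrations for 48 h, in cycles of 6 h on and 6 h off. They were then stained with annexin V (1 µg/mL) and PI (0.5 µg/mL) in Ca2+-enriched binding buffer for 15 min in the dark at room temperature. Flow cytometry recorded 10,000 events, FL1 versus FL2. Apoptosis was taken as early plus late stage, with at least 3 repeats.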

MCF7 [6] = assay: Induction of apoptosis in human MCF7 cells at 50 nM after 48 hrs by Annexin V-FITC/propidium iodide staining-based flow cytometric analysis relative to control (reference value: 11.6%); type: functional; in short: as §3
A549 = assay: Antiproliferative activity against human A549 cells assessed as reduction in cell viability after 48 hrs by MTT assay; type: functional, cell-based; settings: A549, 48 h; in short: as §2
MCF7 [7] = assay: Induction of apoptosis in human MCF7 cells at 10 nM after 48 hrs by Annexin V-FITC/propidium iodide staining-based flow cytometric analysis relative to control (reference value: 11.6%); type: functional; in short: as §3
MCF7 [8] = assay: Cell cycle arrest in human MCF7 cells assessed as accumulation of cells at G2/M phase at 100 nM after 24 hrs by propidium iodide double staining based flow cytometric analysis; type: functional; in short: as §1
Tubulin = assay: Binding affinity to tubulin (unknown origin) assessed as dissociation constant by SPR analysis; type: protein-complex assay, Homo sapiens
In short: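 Tubulin immobilised to about 800 mDeg. Injected at 60 µL/min for 300 s; PBS with 0.5% DMSO as running buffer. Measured at 25 °C, with dilution-corrected peak areas.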

Tubulin (Homo sapiens) [9] = target: T1, Tubulin (Homo sapiens); assay: Ratio of Kd for colchicine to Kd for test compound for tubulin (unknown origin) by surface plasmon resonance analysis; type: protein-complex assay
In short: (§4)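 SPR binding to immobilised tubulin (up to 800 mDeg) was measured at 25 °C. Compounds were diluted two-fold from 80 to 2.5 µM in PBS with 0.5% DMSO. They were injected at 60 µL/min for 300 s, with PBS containing 0.5% DMSO as running buffer. Kd values came from the titration data.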

HeLa = assay: Antiproliferative activity against human HeLa cells assessed as reduction in cell viability after 48 hrs by MTT assay; type: functional, cell-based; in short: as §2
HepG2 = assay: Antiproliferative activity against human HepG2 cells assessed as reduction in cell viability after 48 hrs by MTT assay; type: functional, cell-based; settings: HepG2, 48 h; in short: as §2
MRC5 = assay: Antiproliferative activity against human MRC5 cells assessed as reduction in cell viability after 48 hrs by MTT assay; type: functional, cell-based; settings: MRC5, 48 h; in short: as §2
MCF7 [10] = assay: Induction of apoptosis in human MCF7 cells at 100 nM after 48 hrs by Annexin V-FITC/propidium iodide staining-based flow cytometric analysis relative to control (reference value: 11.6%); type: functional; in short: as §3
[11] = Binding affinity to alpha/beta tubulin complex (unknown origin); parameters: species or system Homo sapiens
In short: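 SPR assay: tubulin immobilized up to 800 mDeg (response units). Ligands were diluted two-fold from 80 µM to 2.5 µM in PBS with 0.5% (v/v) DMSO and injected at 60 µL/min for 300 s. Running buffer was PBS with 0.5% DMSO, at 25°C.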

Tubulin (Sus scrofa) [12] = target: T2, Tubulin (Sus scrofa) (UniProt P02554+P02550); assay: Inhibition of porcine tubulin assembly assessed as tubulin growth inhibition incubated for 30 min by fluorometric analysis; type: protein assay
In short: (§5)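 This was a centrifugation assay of tubulin assembly. Tubulin was held at 4 °C with 0.9 mM GTP and 6 mM MgCl2, and aggregates were removed at 90000 g for 10 min at 4 °C. Ligands at 0.05–2 µM (1% DMSO) were incubated for 30 min at 37 °C. Supernatants and pellets were diluted 1:5, and tubulin was read fluorometrically (ex 280, em 323) against standards. The 50% inhibitory concentration came from inhibition curves, as the mean of three experiments.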

HMEC = assay: Antiproliferative activity against human HMEC cells assessed as reduction in cell viability after 48 hrs by MTT assay; type: functional, cell-based; in short: as §2
[13] = Antiproliferative activity against human H8 cells assessed as reduction in cell viability after 48 hrs by MTT assay; type: functional, cell-based; in short: as §2
Tubulin (Sus scrofa) [14] = target: T2, Tubulin (Sus scrofa); assay: Inhibition of porcine tubulin assembly assessed as tubulin growth inhibition at 2 uM incubated for 30 min by fluorometric analysis; type: protein assay; in short: as §5
Tubulin (Homo sapiens) [15] = target: T1, Tubulin (Homo sapiens); assay: Ratio of Kd for PTOX to Kd for test compound for tubulin (unknown origin) by surface plasmon resonance analysis; type: protein-complex assay; in short: as §4
MCF7 [16] = assay: Induction of apoptosis in human MCF7 cells at 250 nM after 48 hrs by Annexin V-FITC/propidium iodide staining-based flow cytometric analysis relative to control (reference value: 11.6%); type: functional; in short: as §3
L02 = assay: Antiproliferative activity against human HL7702 cells assessed as reduction in cell viability after 48 hrs by MTT assay; type: functional, cell-based; settings: L02, 48 h; in short: as §2

T2 sequence (P02550 whole entry, looked up): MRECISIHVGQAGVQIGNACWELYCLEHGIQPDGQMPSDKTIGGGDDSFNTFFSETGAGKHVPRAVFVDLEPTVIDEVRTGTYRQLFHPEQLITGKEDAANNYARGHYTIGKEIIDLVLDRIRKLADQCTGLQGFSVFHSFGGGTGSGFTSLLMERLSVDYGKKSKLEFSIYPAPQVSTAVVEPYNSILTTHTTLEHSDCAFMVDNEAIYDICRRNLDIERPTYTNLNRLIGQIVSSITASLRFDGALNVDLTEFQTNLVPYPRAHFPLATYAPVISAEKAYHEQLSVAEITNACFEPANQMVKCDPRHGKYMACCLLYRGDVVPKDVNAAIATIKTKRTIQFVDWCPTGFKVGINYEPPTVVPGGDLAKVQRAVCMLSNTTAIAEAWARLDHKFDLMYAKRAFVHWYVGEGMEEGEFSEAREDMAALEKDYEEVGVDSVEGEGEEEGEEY
T2 sequence (P02554 whole entry, looked up): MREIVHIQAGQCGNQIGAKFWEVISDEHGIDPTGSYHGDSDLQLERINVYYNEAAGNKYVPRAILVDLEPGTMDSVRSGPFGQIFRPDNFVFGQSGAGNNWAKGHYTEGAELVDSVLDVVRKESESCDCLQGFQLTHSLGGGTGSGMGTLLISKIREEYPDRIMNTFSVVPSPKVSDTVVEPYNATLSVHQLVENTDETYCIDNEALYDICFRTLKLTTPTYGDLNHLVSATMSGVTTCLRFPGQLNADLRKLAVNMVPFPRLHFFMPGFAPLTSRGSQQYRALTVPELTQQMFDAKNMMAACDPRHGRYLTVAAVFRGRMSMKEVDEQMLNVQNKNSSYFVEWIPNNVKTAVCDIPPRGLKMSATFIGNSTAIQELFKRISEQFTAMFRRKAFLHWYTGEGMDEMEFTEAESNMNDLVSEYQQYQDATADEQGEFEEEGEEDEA

COc1cc([C@@H]2c3cc4c(cc3[C@@H](Nc3ccc5cc[nH]c5c3)[C@H]3COC(=O)[C@H]23)OCO4)cc(OC)c1OC
inhibition in vivo at 40 mg/kg (MCF7 [1]): 89.6%
Activity (MCF7 [2]): 90%
inhibition (Tubulin (Homo sapiens) [3]): Active
IC50 (MCF7 [4]): 0.07 µM
Activity (MCF7 [5]): 94.9%
Activity (MCF7 [6]): 20.1%
IC50 (A549): 0.08 µM
Activity (MCF7 [7]): 10.5%
Activity (MCF7 [8]): 50%
Kd (Tubulin): 8.1 µM
Ratio (Tubulin (Homo sapiens) [9]): 2.2
IC50 (HeLa): 0.08 µM
IC50 (HepG2): 0.1 µM
IC50 (MRC5): 69.1 µM
Activity (MCF7 [10]): 93.5%
Ki [11]: 0.01 µM
GI50 (Tubulin (Sus scrofa) [12]): < 0.1 µM
IC50 (HMEC): 61.6 µM
IC50 [13]: 84.5 µM
inhibition (Tubulin (Sus scrofa) [14]): 88%
Ratio (Tubulin (Homo sapiens) [15]): 2.7
Activity (MCF7 [16]): 92.4 - 93%
IC50 (L02): 94.6 µM
